Key:
Peptostreptococcus sp. = assay: In vitro activity against Peptostreptococcus sp.(TB-11); assay type: functional, peptostreptococcus s
Method in brief: (§1)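 MIC for anaerobic bacteria, measured on Wilkins-Chalgren agar.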

Bacteroides fragilis [1] = assay: In vitro activity against Bacteroides fragilis (784); assay type: functional
Method in brief: (§2)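 MIC determined under anaerobic conditions on Wilkins-Chalgren agar.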

Mus musculus [2] = assay: In vivo activity against Staphylococcus aureus NCTC 10649, administered po( each compound tested at 3 doses with 10 animals); assay type: functional
Method in brief: (§3)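 Mice were challenged intraperitoneally with the organism. The compound was given orally as a total dose split into equal portions at 1 and 5 h post-infection. Three doses were used, with 10 animals per dose.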

[3] = tested on: Peptoniphilus asaccharolyticus; assay: In vitro activity against Peptococcus asaccharolyticus (ATCC 14963).; assay type: functional; method in brief: as §2
[4] = tested on: Bacteroides thetaiotaomicron; assay: In vitro activity against Bacteroides thetaiotaomicron (ATCC 29741); assay type: functional; method in brief: as §2
Clostridium perfringens [5] = assay: In vitro activity against Clostridium perfringens (SFBC 2026); assay type: functional; method in brief: as §1
[6] = Solubility in aqueous media 0.1 N chloride, pH 6.5; assay type: physicochemical; settings: read-out: S
Burkholderia cepacia = assay: In vitro activity against Pseudomonas cepacia (296I); assay type: functional
Method in brief: (§4)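 MIC determined by agar dilution on brain-heart infusion agar under aerobic conditions.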

Bacteroides fragilis [7] = assay: In vitro activity against Bacteroides fragilis (SFM2906A); assay type: functional; method in brief: as §2
[8] = tested on: Peptostreptococcus anaerobius; assay: In vitro activity against Peptostreptococcus anaerobius (ATCC 27337); assay type: functional; method in brief: as §2
Enterococcus faecium = assay: In vitro activity against Enterococcus faecium (ATCC 8043).; assay type: functional; method in brief: as §4
Escherichia coli [9] = assay: In vitro activity against Escherichia coli Juhl; assay type: functional
Method in brief: (§5)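 MIC for aerobic bacteria, measured on brain-heart infusion agar.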

Bacteroides fragilis [10] = assay: In vitro activity against Bacteroides fragilis (105AT25285); assay type: functional; method in brief: as §2
Thomasclavelia ramosa = assay: In vitro activity against Clostridium romosum (7); assay type: functional
Streptococcus pyogenes = assay: In vitro activity against Streptococcus pyogenes (2548 INDUC).; assay type: functional; method in brief: as §4
[11] = Solubility in aqueous media urine, pH 7.0; assay type: physicochemical; settings: read-out: S
Streptococcus agalactiae = assay: In vitro activity against Streptococcus agalactiae (CMX 508).; assay type: functional; method in brief: as §4
Fusobacterium nucleatum = assay: In vitro activity against Fusobacterium nucleatum (ATCC 25586); assay type: functional; method in brief: as §2
Providencia stuartii = assay: In vitro activity against Providencia stuartii (CMX 640); assay type: functional; method in brief: as §4
Clostridioides difficile [12] = assay: In vitro activity against Clostridium difficile (ATCC 9689); assay type: functional
[13] = tested on: Bacteroides thetaiotaomicron; assay: In vitro activity against Bacteroides thetaiotaomicron (SFM2975-2); assay type: functional; method in brief: as §2
Pseudomonas aeruginosa = assay: In vitro activity against Pseudomonas aeruginosa (K799/WT).; assay type: functional; method in brief: as §4
Phocaeicola vulgatus = assay: In vitro activity against Bacteroides vulgatus(SFBC 2375); assay type: functional; method in brief: as §2
Micrococcus luteus = assay: In vitro activity against Micrococcus luteus (ATCC 4698); assay type: functional; method in brief: as §4
Mus musculus [14] = assay: In vivo activity against Escherichia coli Juhl(100X LD50), when administered po(each compound tested at 3 doses with 10 animals); assay type: functional; method in brief: as §3
Fusobacterium = assay: In vitro activity against Fusobacterium sp.(GS-10); assay type: functional; method in brief: as §2
[15] = tested on: Prevotella melaninogenica; assay: In vitro activity against Bacteroides melaninogenicus (ATCC 25845).; assay type: functional; method in brief: as §2
Streptococcus equinus = assay: In vitro activity against Streptococcus bovis (A5169).; assay type: functional; method in brief: as §4
Mus musculus [16] = assay: In vivo activity against Pseudomonas aeruginosa A5007 (100X LD50), administered sc( each compound tested at 3 doses with 10 animals); assay type: functional
Method in brief: (§6)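 Mice were challenged intraperitoneally with the organism. The compound was given subcutaneously as a total dose split into equal portions at 1 and 5 h post-infection. Three doses were used, with 10 animals per dose.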

Clostridioides difficile [17] = assay: In vitro activity against Clostridium difficile (ATCC 17857); assay type: functional
Mus musculus [18] = assay: In vivo activity against Staphylococcus aureus NCTC 10649, administered sc ( each compound tested at 3 doses with 10 animals); assay type: functional; method in brief: as §6
Bacteroides fragilis [19] = assay: In vitro activity against Bacteroides fragilis (SFM2975-7); assay type: functional; method in brief: as §2
Escherichia coli [20] = assay: In vitro activity against Escherichia coli (DC-2); assay type: functional; method in brief: as §5
Cutibacterium acnes = assay: In vitro activity against Propionibacterium acnes (132); assay type: functional; method in brief: as §2
Clostridium perfringens [21] = assay: In vitro activity against Clostridium perfringens (104AT13124); assay type: functional; method in brief: as §1
Staphylococcus aureus = assay: In vitro activity against Staphylococcus aureus(ATCC 6538P); assay type: functional; method in brief: as §4
Mus musculus [22] = assay: In vivo activity against Pseudomonas aeruginosa A5007 (100X LD50), administered po( each compound tested at 3 doses with 10 animals); assay type: functional; method in brief: as §3

Which MIC (Peptostreptococcus sp.) does the source give for `Cl.N[C@H]1CCN(c2nc3c(cc2F)c(=O)c(C(=O)O)cn3-c2ccc(F)cc2F)C1` here?
Its MIC is 0.25 µg/mL.

And the MIC (Bacteroides fragilis [1])?
Its MIC is 0.25 µg/mL.

What about the ED50 (Mus musculus [2]) of the same compound?
Its ED50 is 0.8 mg/kg.

What about the MIC [3] of the same compound?
Its MIC is 0.12 µg/mL.

What about the MIC [4] of the same compound?
Its MIC is 0.5 µg/mL.

And the MIC (Clostridium perfringens [5])?
Its MIC is 0.12 µg/mL.

And the solubility [6]?
The solubility was 4.5 µg/mL.

And the MIC (Burkholderia cepacia)?
Its MIC is 3.1 µg/mL.

And the MIC (Bacteroides fragilis [7])?
Its MIC is 0.25 µg/mL.

And the MIC [8]?
The MIC was 0.12 µg/mL.

What about the MIC (Enterococcus faecium) of the same compound?
Its MIC is 0.1 µg/mL.

What about the MIC (Escherichia coli [9]) of the same compound?
Its MIC is 0.02 µg/mL.

What about the MIC (Bacteroides fragilis [10]) of the same compound?
Its MIC is 0.25 µg/mL.

What about the MIC (Thomasclavelia ramosa) of the same compound?
Its MIC is 0.5 µg/mL.

And the MIC (Streptococcus pyogenes)?
Its MIC is 0.1 µg/mL.

And the solubility [11]?
The solubility was 17.1 µg/mL.

What about the MIC (Streptococcus agalactiae) of the same compound?
The MIC was 0.2 µg/mL.

What about the MIC (Fusobacterium nucleatum) of the same compound?
The MIC was 0.25 µg/mL.

And the MIC (Providencia stuartii)?
Its MIC is 1.56 µg/mL.

And the MIC (Clostridioides difficile [12])?
The MIC was 1 µg/mL.

What about the MIC [13] of the same compound?
The MIC was 1 µg/mL.

What about the MIC (Pseudomonas aeruginosa) of the same compound?
The MIC was 0.1 µg/mL.

And the MIC (Phocaeicola vulgatus)?
The MIC was 0.25 µg/mL.

And the MIC (Micrococcus luteus)?
The MIC was 0.78 µg/mL.

And the ED50 (Mus musculus [14])?
Its ED50 is 0.8 mg/kg.

What about the MIC (Fusobacterium) of the same compound?
Its MIC is 0.25 µg/mL.

And the MIC [15]?
Its MIC is 0.5 µg/mL.

What about the MIC (Streptococcus equinus) of the same compound?
The MIC was 0.2 µg/mL.

What about the ED50 (Mus musculus [16]) of the same compound?
The ED50 was 19.1 mg/kg.

And the MIC (Clostridioides difficile [17])?
The MIC was 1 µg/mL.

What about the ED50 (Mus musculus [18]) of the same compound?
The ED50 was 0.4 mg/kg.

What about the MIC (Bacteroides fragilis [19]) of the same compound?
The MIC was 0.5 µg/mL.

What about the MIC (Escherichia coli [20]) of the same compound?
The MIC was 0.2 µg/mL.

What about the MIC (Cutibacterium acnes) of the same compound?
Its MIC is 2 µg/mL.

And the MIC (Clostridium perfringens [21])?
Its MIC is 0.12 µg/mL.

What about the MIC (Staphylococcus aureus) of the same compound?
The MIC was 0.02 µg/mL.

What about the ED50 (Mus musculus [22]) of the same compound?
The ED50 was 11.5 mg/kg.

From ChEMBL document CHEMBL1124180, “Asymmetric synthesis and properties of the enantiomers of the antibacterial agent 7-(3-aminopyrrolidin-1-yl)-1-(2,4-difluorophenyl)-1,4-dihydro-6- fluoro-4-oxo-1,8-naphthyridine-3-carboxylic acid hydrochloride” (J Med Chem, 1988)
